Results taken from paper PMC11982377 (Communications Biology, 2025).
Entries after “also recorded” stand apart in the source; their conditions may differ.

Key:
sfWDS [1] = molecular target: T1, sfWDS (Spodoptera frugiperda, UniProt A0A2H1VC02); test: In vitro ubiquitination; assay type: biochemical; settings: listed as MS67
sfWDS [2] = molecular target: T1, sfWDS; test: Sf9 cell degradation assay; assay type: cell-based; settings: Sf9 cells
Procedure, shortened: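 Sf9 cells in ESF921 medium, split into 1e6-cell aliquots and treated 24 h with test compound or DMSO. For sfWDS, some treatments at 10 μM ± bortezomib 10 μM. Lysed in Tris-SDS, then acetone precipitation, urea reduction/alkylation, Trypsin/LysC digest and MCX cleanup. Stable-isotope peptide standards spiked in; targeted MS. Signal normalised to isotope and total peptide, as % of DMSO. n = 4. Dose-response by 4-parameter fit.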

Sf9 cells = test: PROTAC cellular permeability and distribution measured by LCMS; assay type: in vitro ADME, Spodoptera frugiperda; settings: 10 µM, 24 h
WDR5 = settings: MV4-11 cells ref 34; cited from earlier work

Cc1ncsc1-c1ccc([C@H](C)NC(=O)[C@@H]2C[C@@H](O)CN2C(=O)[C@@H](NC(=O)CNC(=O)c2ccc(F)c(-c3ccc(N4C[C@@H](C)N(C)[C@@H](C)C4)c(NC(=O)c4c[nH]c(=O)cc4C(F)(F)F)c3)c2)C(C)(C)C)cc1 [Compound 12]
IVQ Y/N (ubiquitination of sfWDS) (sfWDS [1]): polyubiquitination of sfWDS was observed in a dose-dependent manner
degradation of sfWDS in cell (sfWDS [2]): did not demonstrate in cell degradation
degradation of sfWDS in cell (sfWDS [2]; listed as MS67): failed to prompt degradation of sfWDS; also recorded: did not show degradation in cells
PROTAC in cells (of total PROTAC recovery, cells vs media) (Sf9 cells): only detected at very low intracellular levels
Dmax, degradation of WDR5 (WDR5): 94%
